Source: PubChem (Broad Institute)
Compounds with a hit are over-represented: about 2.9% of the library has one in this group of screens.
CAL PDZ FP-1 = inhibitors of human CAL PDZ peptide binding. Q9HD26. purified CAL PDZ, TMR-peptide fluorescence polarization, 1 h. inhibition, % at 20 µM. 330,000 compounds, 0.02% hits. AID 504414;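 active means highest replicate inhibition of at least 40%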
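Material – purified CerCALP PDZ construct · Detection – FP readout, S and P plane fluorescence · Measure – percent inhibition from loss of millipolarization · Controls – unlabelled peptide for full inhibition, DMSO wells as neutral · Probe or stimulus – TMR-labelled reporter peptide T*-PRC34 bound in PDZ groove · Times – 1 h at RT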
ERAP1 HTS inh = inhibitors of human ERAP1 aminopeptidase | Q9NZ08 | AID 652197 | 340,000 compounds, 0.15% hits | recombinant ERAP1, Leu-AMC fluorescence, 60 min | inhibition, % at 10.7 µM;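 active means mean replicate inhibition of at least 30%, or all replicates individually reaching that 30% level; inactive means mean below 30% and not every replicate reaching it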
DENV2 CPE = DENV2-induced cell death inhibition | CPE inhibition, % at 9.99 µM | 350,000 compounds, 1.7% hits | DENV2-infected cells, cytopathic effect rescue, plate reader | AID 651640; in the data active means CPE inhibition above about 20%, passing the limit was not always enough; inconclusive means no clear call, values can overlap the other calls; tested in BHK-21 cells
S100A4 inh HTS = inhibitors of human S100A4 binding to myosin IIA peptide. P26447. S100A4/TAMRA-MyoIIA peptide fluorescence polarization. inhibition, % at 10.7 µM. 360,000 compounds, 0.14% hits;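 active means mean inhibition of at least 70% across replicates, with every replicate also reaching that level; inconclusive means mean inhibition reaches 70% but some replicates fall short; inactive means mean inhibition below 70%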
Target sequence (P26447 whole entry, looked up): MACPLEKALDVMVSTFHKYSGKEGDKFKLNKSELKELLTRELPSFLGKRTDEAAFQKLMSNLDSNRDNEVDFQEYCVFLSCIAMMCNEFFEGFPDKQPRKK
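Compound dosing: one dose per compound; test system: human S100A4 monomer with TAMRA-labelled myosin IIA peptide; probe or stimulus: TAMRA-labelled myosin IIA heavy-chain peptide probe, 5 nM; medium: HEPES buffer with Ca2+, pH 7.2; schedule: 5 min incubation before reading; benchmarks: neutral control DMSO, positive control TFP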
CAL PDZ FP-2 = blocks peptide binding to the human CAL PDZ domain. Q9HD26. purified CAL PDZ, TMR-peptide fluorescence polarization, 1 h. inhibition, % at 24.9 µM. 300,000 compounds, 0.92% hits. AID 602252;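 active means mean inhibition of at least 30% with at least half of replicates also reaching 30%; inconclusive means no clear call, values can overlap the other calls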
SIRT5 block = inhibitors of human sirtuin-5 desuccinylase; Q9NXA8; Purified SirT5, succinyl-peptide AMC, trypsin-coupled fluorescence; inhibition, % at 15 µM; 330,000 compounds, 1.1% hits; in the data active means inhibition above about 15%; inconclusive means no clear call, values can overlap the other calls
Target sequence (Q9NXA8 whole entry, looked up): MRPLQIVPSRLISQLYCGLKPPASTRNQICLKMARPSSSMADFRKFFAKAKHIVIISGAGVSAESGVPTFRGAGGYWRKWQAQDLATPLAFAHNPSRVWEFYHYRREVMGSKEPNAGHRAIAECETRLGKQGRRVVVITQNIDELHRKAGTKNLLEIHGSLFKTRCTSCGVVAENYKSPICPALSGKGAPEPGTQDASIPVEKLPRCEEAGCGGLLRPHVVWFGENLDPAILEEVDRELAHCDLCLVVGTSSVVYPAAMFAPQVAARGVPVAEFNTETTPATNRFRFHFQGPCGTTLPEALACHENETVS
Hits are given with their value; i = inactive; ? = inconclusive; nt = no result shown; ! = not confirmed by another sample.

SMILES	CAL PDZ FP-1	ERAP1 HTS inh	DENV2 CPE	S100A4 inh HTS	CAL PDZ FP-2	SIRT5 block
OC[C@@H]1[C@H](c2ccc(-c3cccc(F)c3)cc2)[C@@H]2CN(CCC(F)(F)F)CCCCN12	nt	i	41	i	nt	i
COc1ccc(NC(=O)N(C)C[C@@H]2Oc3ccc(NC(=O)Cn4cnnn4)cc3CC(=O)N([C@@H](C)CO)C[C@@H]2C)cc1	nt	i	i	i	nt	i
COC(=O)c1c(NC(=O)C2(C)Cc3ccccc3C(=O)O2)sc2c1CCCC2 (centres undefined)	i	i	nt	i	i	19.3
OC[C@@H]1[C@@H](c2ccc(-c3cccc(F)c3)cc2)[C@@H]2CN(CCC(F)(F)F)CCCCN12	nt	i	i	i	nt	i
CC(C)(C)C(=O)Nc1ccnn1C1CCN(C(=O)c2ccc(Cl)cc2F)CC1	i	i	i	i	44.4	i
C[C@@H]1CN([C@@H](C)CO)C(=O)c2cc(NS(C)(=O)=O)ccc2O[C@@H](C)CCCCO[C@H]1CN(C)Cc1ccncc1	nt	i	?	i	nt	i
CCNC(=S)N1CCC(C(O)(c2ccccc2)c2ccccc2)CC1	i	i	i	i	i	i
COc1ccc(CC(=O)OCC(=O)NCCNC(=O)COC(=O)Cc2ccc(OC)cc2)cc1	i	i	60.7	i	i	i
CN1[C@H](C(=O)NC2CCCCC2)[C@@H](CO)[C@@H]2Cn3c(ccc(-c4cccc(F)c4)c3=O)[C@@H]21	nt	i	i	i	nt	16
COc1ccc(C#Cc2ccc3c(c2)O[C@H](CN(C)S(=O)(=O)c2ccccc2F)[C@H](C)CN([C@H](C)CO)S3(=O)=O)cc1	nt	i	i	i	nt	16!
CC(C)NC(=O)N(C)C[C@@H]1Oc2c(NC(=O)Nc3cccc4ccccc34)cccc2C(=O)N([C@H](C)CO)C[C@H]1C	nt	nt	i	101	nt	i
O=C(OC1C2CCC1C1CN(CCc3ccccc3)CC12)c1ccccc1 (centres undefined)	i	nt	nt	nt	41	nt
C[C@H](CO)N1C[C@H](C)[C@@H](CN(C)C(=O)CN(C)C)Oc2cc(C#Cc3ccccc3)ccc2S1(=O)=O	nt	i	i	i	nt	i
C[C@H]1CN([C@@H](C)CO)C(=O)c2cc(C#CC3CCCCC3)cnc2O[C@H]1CN(C)S(=O)(=O)c1ccc(F)cc1	nt	i	72!	i	nt	i
C[C@@H]1CCCCO[C@@H](CN(C)S(=O)(=O)c2cn(C)cn2)[C@H](C)CN([C@H](C)CO)C(=O)c2cc(NC(=O)Cc3ccccc3)ccc2O1	nt	nt	i	nt	nt	nt
COCCNC(=O)C[C@H]1CC[C@@H]2[C@H](COC[C@H](O)CN2Cc2cccc(-c3ccncc3)c2)O1	nt	i	i	i	nt	i
Cc1ccccc1S(=O)(=O)N1CC[C@@H]2[C@@H](CO)Nc3ccc(-c4cccc(C#N)c4)cc3[C@@H]21	nt	nt	65	nt	nt	nt
NS(=O)(=O)c1ccc(CCNC(=O)CCS(=O)(=O)c2ccc(Br)cc2)cc1	i	i	i	i	i	15.7
C[C@@H]1CCCCO[C@@H](CN(C)C(=O)NC2CCCCC2)[C@@H](C)CN([C@@H](C)CO)C(=O)c2cc(N(C)C)ccc2O1	nt	i	i	i	nt	i
O=C(Cc1csc(Nc2nc(=S)[nH]c3ccccc23)n1)N1CCN(c2cccc(Cl)c2)CC1	i	i	i	i	54	i
CC(C)(C)OC(=O)NCCCCCO	i	i	i	i	i	i
CN(C)/N=C/C=C1\CCC/C(=C/c2cccs2)C1=O	i	i	i	i	i	i
C[C@H]1CN([C@@H](C)CO)C(=O)Cc2cc(NS(=O)(=O)c3ccccc3)ccc2O[C@@H]1CN(C)Cc1ccc(Oc2ccccc2)cc1	nt	i	i	i	nt	i
O=C(O)Cc1sc(Nc2cccc3ccccc23)nc1-c1ccc(Cl)cc1	nt	i	i	i	62	i
C[C@@H]1CN([C@@H](C)CO)C(=O)c2cccc(NC(=O)c3ccncc3)c2O[C@H]1CN(C)C	nt	i	i	i	nt	i
C[C@H]1CN([C@@H](C)CO)S(=O)(=O)c2ccc(C#Cc3cccc(F)c3)cc2O[C@H]1CN(C)S(=O)(=O)c1ccccc1F	nt	i	i	i	nt	42
CCOc1[nH]n(-c2ccccc2)c(=O)c1C=Nc1ccccc1	i	i	i	i	i	i
C[C@@H]1CCCCO[C@@H](CN(C)C(=O)c2ccncc2)[C@H](C)CN([C@@H](C)CO)C(=O)c2cc(N(C)C)ccc2O1	nt	i	i	i	nt	i
